Results from ChEMBL document CHEMBL1143271, “Synthesis and CB1 cannabinoid receptor affinity of 4-alkoxycarbonyl-1,5-diaryl-1,2,3-triazoles” (Bioorg Med Chem Lett, 2009).

Target: Cannabinoid receptor 1 (Rattus norvegicus, UniProt P20272)
Assay: Displacement of [3H]SR141716 from CB1 receptor in rat cerebellum homogenate
Type: tissue-based
In short: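 Competition binding against [3H]SR141716 in rat cerebellum homogenates. Each concentration was run in triplicate, and each experiment was repeated three times. Data were fitted by non-linear regression, and values are mean ± SEM of three experiments.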

Chain of Cannabinoid receptor 1 (P20272 whole entry): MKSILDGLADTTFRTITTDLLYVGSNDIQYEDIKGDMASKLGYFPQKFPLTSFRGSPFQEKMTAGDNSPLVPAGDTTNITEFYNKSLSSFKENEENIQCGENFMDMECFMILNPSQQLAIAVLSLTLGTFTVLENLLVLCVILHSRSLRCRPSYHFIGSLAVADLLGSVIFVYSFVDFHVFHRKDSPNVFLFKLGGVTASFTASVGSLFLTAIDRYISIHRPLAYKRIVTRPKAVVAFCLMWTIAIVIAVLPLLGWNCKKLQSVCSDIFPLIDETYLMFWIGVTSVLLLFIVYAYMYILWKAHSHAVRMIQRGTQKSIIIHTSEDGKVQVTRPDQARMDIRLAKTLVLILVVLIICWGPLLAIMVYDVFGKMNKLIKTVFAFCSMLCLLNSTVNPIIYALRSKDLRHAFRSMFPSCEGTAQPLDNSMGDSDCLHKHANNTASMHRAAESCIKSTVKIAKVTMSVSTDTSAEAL

SMILES	Ki
O=C(OCc1ccccc1)c1nnn(-c2ccc(Cl)cc2Cl)c1-c1ccc(Cl)cc1	97 nM
CCCOC(=O)c1nnn(-c2ccc(Cl)cc2Cl)c1-c1ccc(Cl)cc1	4.6 nM
O=C(OC1CCCCC1)c1nnn(-c2ccc(Cl)cc2Cl)c1-c1ccc(Cl)cc1	240 nM
COC(=O)c1nnn(-c2ccc(Cl)cc2)c1-c1ccc(Cl)cc1	4400 nM
Clc1ccc(-c2cnnn2-c2ccc(Cl)cc2)cc1	6900 nM
COC(=O)c1nnn(-c2ccc(Cl)cc2Cl)c1-c1ccc(Cl)cc1	66 nM
O=C(NN1CCCCC1)c1nnn(-c2ccc(Cl)cc2Cl)c1-c1ccc(Cl)cc1	590 nM
Clc1ccc(-c2cnnn2-c2ccc(Cl)cc2Cl)cc1	1420 nM
CCOC(=O)c1nnn(-c2ccc(Cl)cc2Cl)c1-c1ccc(Cl)cc1	180 nM
O=C(Oc1ccccc1)c1nnn(-c2ccc(Cl)cc2Cl)c1-c1ccc(Cl)cc1	11 nM
